The record followed here is ChEMBL document CHEMBL4732148 (Eur J Med Chem, 2021).

A short description of data set [1]: Stability in pH 2 aqueous buffer assessed as parent compound remaining at 200 uM measured after 4 hrs by UV spectrophotometry. The data set is classed as physicochemical. The conditions noted are these: read-out: Stabilty. The essentials: (§1)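 Compound diluted to […] in aqueous buffers at pH 1.0, 2.0, 4.0, 6.0 or 8.0 and held 4 h at 40 °C. Intact prodrug separated by reverse-phase HPLC. 260 nm peak area after incubation compared with untreated prodrug, giving % remaining.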

A short description of data set [2]: Cytotoxicity against HEK293 cells assessed as reduction in cell viability measured after 96 hrs by celltiter-glo assay. The data set is classed as cell-based. The conditions noted are these: human, read-out: TC50.
A short description of data set [3]: Stability in pH 6 aqueous buffer assessed as parent compound remaining at 200 uM measured after 4 hrs by UV spectrophotometry. The conditions noted are these: read-out: Stabilty. Format: physicochemical. The essentials: as §1
In another data set the test system is HepG2. The data set can be described thus: Cytotoxicity against human HepG2 cells assessed as reduction in cell viability measured after 96 hrs by celltiter-glo assay. Format: functional. The conditions noted are these: read-out: TC50 (the source's name). (In general: Cellular ATP, detected with luciferase, serves as a proxy for viable cell number.)
Data set [4] concerns Hepatitis C virus. The data set can be described thus: Antiviral activity against HCV infected in human Huh-7 cells assessed as reduction in viral replication at 25 to 1000 nM measured after 48 hrs in presence of deoxycytidine by luciferase reporter gene assay. The conditions noted are these: Hepacivirus hominis, dose 25-1000 nM. Format: functional, organism-based. Put shortly:
(§2)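 Huh7 cells carrying an HCV luciferase replicon, grown in DMEM with 10% FBS and G418. Cells treated 48 h continuously with compound at 25–1,000 nM, either alone or together with 50 µM cytidine or 2′-deoxycytidine. Luciferase activity read in lysates. Three biological replicates, SD.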

For data set [5], the system named is Hepatitis C virus. The data set can be described thus: Antiviral activity against HCV infected in human Huh-7 cells assessed as reduction in viral replication measured after 48 hrs by luciferase reporter gene assay. The data set is classed as functional, organism-based, Hepacivirus hominis. The following applies: Huh-7, 48 h. Put shortly:
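Replicon-bearing Huh7 cells seeded at 10,000/well and allowed to attach for 24 h at 37 °C. Triplicate biological wells then treated 48 h with compound in DMEM, 10% FBS, 0.5% DMSO final. Bright-Glo luminescence expressed relative to untreated cells. IC50 from a four-parameter logistic fit.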
For orientation: In a reporter assay the amount or activity of a reporter protein is the signal.

A short description of data set [6]: Stability in pH 8 aqueous buffer assessed as parent compound remaining at 200 uM measured after 4 hrs by UV spectrophotometry. The data set is classed as physicochemical. The following applies: read-out: Stabilty. Put shortly: as §1
The nature of data set [7]: Stability in pH 4 aqueous buffer assessed as parent compound remaining at 200 uM measured after 4 hrs by UV spectrophotometry. The data set is classed as physicochemical. The conditions noted are these: read-out: Stabilty. Put shortly:
as §1

Data set [8] in a line: Cytotoxicity against human Huh-7 cells assessed as reduction in cell viability measured after 48 hrs in presence of ENT1 inhibitor NBTI […]. The data set is classed as cell-based. The following applies: with NBTI (ENT1 inhibitor; concentration not stated), read-out: TC50.
Data set [9] is described as follows: Stability in pH 1 aqueous buffer assessed as parent compound remaining at 200 uM measured after 4 hrs by UV spectrophotometry. The data set is classed as physicochemical. The conditions noted are these: read-out: Stabilty. The essentials:
as §1

Data set [10] concerns Hepatitis C virus. The data set can be described thus: Antiviral activity against HCV infected in human Huh-7 cells assessed as reduction in viral replication at 25 to 1000 nM measured after 48 hrs in presence of cytidine by luciferase reporter gene assay. Format: functional, organism-based. The conditions noted are these: Hepacivirus hominis, dose 25-1000 nM. Put shortly: as §2

Data set [11] concerns Hepatitis C virus. The data set can be described thus: Antiviral activity against HCV infected in human Huh-7 cells assessed as reduction in viral replication preincubated for 2 hrs followed by replacement with fresh culture medium and measured after 46 hrs by luciferase reporter gene assay. The data set is classed as functional, organism-based, Hepacivirus hominis. The essentials: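 HCV luciferase-replicon Huh7 cells were seeded at 10,000 cells/well and allowed 24 h to attach. Three biological replicates were exposed to graded compound in DMEM/10% FBS/0.5% DMSO for 2 h only, then the medium was replaced with fresh growth medium for 46 h at 37 °C.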

Data set [12] has as its system Hepatitis C virus. The data set can be described thus: Antiviral activity against HCV infected in human Huh-7 cells assessed as reduction in viral replication at 500 nM measured within 6 hrs by luciferase reporter gene assay. The data set is classed as functional, Hepacivirus hominis. Set-up: scale not given: the % may be the effect or the level left. The conditions noted are these: time hrs <=6. Put shortly:
(§3)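 Huh7 luciferase replicon cells treated with 500 nM compound or mock for up to 48 h. Cells were lysed at various times and the lysates snap-frozen in liquid nitrogen. All lysates were then assayed for luciferase together.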

Data set [13] in a line: Cytotoxicity against human BXPC-3 cells assessed as reduction in cell viability measured after 96 hrs by celltiter-glo assay. The conditions noted are these: read-out: TC50. The data set is classed as cell-based.
Data set [14] is described as follows: Toxicity in human Huh-7 cells assessed as reduction in cell viability measured after 96 hrs by celltiter-glo assay. The data set is classed as cell-based. The following applies: read-out: TC50.
Data set [15] is described as follows: Cytotoxicity against human MCF7 cells assessed as reduction in cell viability measured after 96 hrs by celltiter-glo assay. The data set is classed as cell-based. The following applies: read-out: TC50.
Data set [16] concerns Hepatitis C virus. The data set can be described thus: Antiviral activity against HCV infected in human Huh-7 cells assessed as reduction in viral replication measured after 48 hrs in presence of human carboxylesterase 1/2 inhibitor benzil by luciferase reporter gene assay. Format: functional, organism-based, Hepacivirus hominis. The following applies: Huh-7, 48 h. The essentials:
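Huh7 cells carrying an HCV luciferase-reporter replicon, grown with 10% FBS and G418, were seeded at 10,000 cells/well and left 24 h to attach. Three biological replicates were treated with graded compound in DMEM/10% FBS/0.5% DMSO with benzil present, for 48 h at 37 °C. Bright-Glo luciferase was read, and IC50 came from a four-parameter logistic fit.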

Data set [17] is described as follows: Ratio of IC50 for antiviral activity against HCV infected in human Huh-7 cells in presence of esterase inhibitor bis-p-nitrophenyl phosphate to antiviral activity against HCV infected in human Huh-7 cells in absence of esterase inhibitor bis-p-nitrophenyl phosphate. Format: functional, Hepacivirus hominis.
In data set [18] the test system is Hepatitis C virus. The data set can be described thus: Synergistic antiviral activity against HCV infected in human Huh-7 cells assessed as reduction in viral replication measured after 48 hrs in presence of NS5B inhibitor PSI-6130. by luciferase reporter gene assay. The conditions noted are these: Hepacivirus hominis. The data set is classed as functional, organism-based.

The nature of data set [19]: Cytotoxicity against human Huh-7 cells assessed as reduction in cell viability measured after 48 hrs by celltiter-glo assay. The data set is classed as cell-based. The conditions noted are these: read-out: TC50.
The test system of data set [20] is Hepatitis C virus. The data set can be described thus: Antiviral activity against HCV infected in human Huh-7 cells assessed as reduction in viral replication at 500 nM measured after 36 hrs by luciferase reporter gene assay. The data set is classed as functional, organism-based. The conditions noted are these: Hepacivirus hominis. Put shortly:
as §3

Data set [21] deals with Hepatitis C virus. The data set can be described thus: Antiviral activity against HCV infected in human Huh-7 cells assessed as reduction in viral replication at 500 nM measured after 24 to 30 hrs by luciferase reporter gene assay. Format: functional, Hepacivirus hominis. The conditions noted are these: time 24-30 hrs. Details: scale not given: the % may be the effect or the level left. Put shortly:
as §3

Data set [22] in a line: Ratio of IC50 for antiviral activity against HCV infected in human Huh-7 cells in presence of human carboxylesterase 1/2 inhibitor benzil to antiviral activity against HCV infected in human Huh-7 cells in absence of human carboxyesterases1/2 inhibitor benzil. The data set is classed as functional, Hepacivirus hominis.
Data set [23] can be described thus: Ratio of gemcitabine TC50 to test compound TC50 for cytotoxicity against human BXPC-3 cells assessed as reduction in cell viability. The data set is classed as cell-based.
Data set [24] relates to Hepatitis C virus. The data set can be described thus: Synergistic antiviral activity against HCV infected in human Huh-7 cells assessed as reduction in viral replication measured after 48 hrs in presence of NS5A inhibitor daclatasvir. by luciferase reporter gene assay. Format: functional, organism-based. The conditions noted are these: Hepacivirus hominis. Put shortly: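 Replicon Huh7 cells treated 48 h with compound across 0.001–10,000 nM, each series at a fixed daclatasvir level from 0.005–0.025 nM. Luciferase read as above. A, B and C from the fits gave compound IC50 at each daclatasvir concentration, and these were plotted on an isobologram.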

Data set [25] has as its system Hepatitis C virus. The data set can be described thus: Ratio of IC50 for antiviral activity against HCV infected in human Huh-7 cells assessed as reduction in viral replication preincubated for 2 hrs followed by replacement with fresh culture medium and measured after 46 hrs by luciferase reporter gene assay to IC50 for antiviral activity against HCV infected in human Huh-7 cells assessed as reduction in viral replication measured after 48 hrs by …. Format: functional, Hepacivirus hominis.

A short description of data set [26]: Ratio of gemcitabine TC50 to test compound TC50 for cytotoxicity against human MCF7 cells assessed as reduction in cell viability. The data set is classed as cell-based.
The subject of data set [27] is Hepatitis C virus. The data set can be described thus: Antiviral activity against HCV infected in human Huh-7 cells assessed as reduction in viral replication measured after 48 hrs in presence of esterase inhibitor bis-p-nitrophenyl phosphate by luciferase reporter gene assay. The following applies: Huh-7, 48 h. The data set is classed as functional, organism-based, Hepacivirus hominis.

The nature of data set [28]: Prodrug conversion assessed as human carboxylesterase 1/2-mediated gemcitabine release measured after 1 hr by HPLC analysis. Format: ADME.
The test system of data set [29] is Hepatitis C virus. The data set can be described thus: Antiviral activity against HCV infected in human Huh-7 cells assessed as reduction in viral replication at 500 nM measured after 48 hrs by luciferase reporter gene assay. The data set is classed as functional, organism-based. The following applies: Hepacivirus hominis. Put shortly:
as §3

Activity calls are given as the source filed them. The rule behind the calls is not given here.

`Nc1ccn([C@@H]2O[C@H](CO)[C@@H](O)C2(F)F)c(=O)n1` [GEMCITABINE]: the remaining at 4 h, 200 µM in [1] was determined as 88%; in data set [3], 100%; in data set [6], 100%; in [7], 98%; in data set [9], 79%. Also, the CC50 at 96 h in [2] came to 560 nM; in data set [13], 2.9 nM; in [14] it was 3400 nM; in [15] it was 67 nM. In addition, the CC50 in the data set on HepG2 was 310 nM. For the same compound, the result in the data set on Hepatitis C virus [4] and with Hepatitis C virus [10] was inactive. In addition, the half-inhibitory concentration (IC50) in the data set with Hepatitis C virus [5] came out at 58 nM; in the data set with Hepatitis C virus [11], 170 nM. For the same compound, in [8], the CC50 at 48 h is above 500000 nM. Besides, the Activity with Hepatitis C virus [12] worked out at 50%.
`COc1cc(C(=O)Nc2ccn([C@@H]3O[C@H](CO)[C@@H](O)C3(F)F)c(=O)n2)cc(OC)c1OC`: the remaining at 4 h, 200 µM in [1] came to 87%; in data set [3] it was 99.5%; in data set [6], 82.7%; in data set [7] it was 98.6%; in data set [9], 86%. The IC50 with Hepatitis C virus [16] was 125 nM; in the data set on Hepatitis C virus [5], 49.3 nM; in the data set on Hepatitis C virus [11], 2800 nM; in the data set on Hepatitis C virus [27], 81 nM. Moreover, the figures for the “Ratio IC50” value (in data set [17]; in data set [22]; in the data set with Hepatitis C virus [25]) were 1.6, 2.5 and 56, respectively. Also, the CC50 at 96 h in data set [2] came to 1300 nM; in data set [13], 1800 nM; in data set [14] it was 5100 nM; in data set [15], 570 nM. Further, the result in the data set with Hepatitis C virus [18], in the data set with Hepatitis C virus [20], in the data set with Hepatitis C virus [24] and in the data set with Hepatitis C virus [29] was Active. Besides, the CC50 with HepG2 was determined as 1700 nM. Moreover, the outcome in the data set on Hepatitis C virus [4] and in the data set on Hepatitis C virus [10] was inactive. Also, the CC50 at 48 h in data set [19] came out at 490000 nM; in data set [8], 398000 nM. For the same compound, the Activity with Hepatitis C virus [21] is on record as 50%. Also, the figures for the selectivity ratio in data set [23] and in data set [26] were at most 620 and at most 24, respectively. For the same compound, in [28], the Drug metabolism entry is “Metabolite_Detected”.

One may read the IC50 as the concentration at which inhibition is half-maximal.
